Results as given in ChEMBL document CHEMBL2311424, “Inhibitors of human immunodeficiency virus type 1 (HIV-1) attachment 13. Synthesis and profiling of a novel amminium prodrug of the HIV-1 attachment inhibitor BMS-585248” (J Med Chem, 2013).

Tests used:
[1] = Permeability across human Caco2 cells; type: ADME, cell-based; conditions: Caco-2, read-out: permeability
[2] = Aqueous solubility of the compound; type: physicochemical
[3] = tested on: Human immunodeficiency virus 1; assay: Antiviral activity against HIV1; type: functional, organism-based
Hepatocyte = assay: Prodrug activation in rat hepatocytes assessed as BMS-585248 formation; type: cell-based
How it was run: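 In-house isolated rat hepatocytes incubated with prodrug (10 μM final) for 2 h at 37 °C in humidified 95/5% air/CO2; aliquots quenched in ice-cold acetonitrile, centrifuged, prodrug and parent quantified by LC/MS/MS.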

Liver microsomes = assay: Prodrug activation in rat liver microsomes assessed as BMS-585248 formation; design: species or system Microsome
How it was run: (§1)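 Rat liver cytosol (2 mg/mL) or microsomes (1 mg/mL) incubated with prodrug (10 μM final) and 1 mM NADPH up to 2 h at 37 °C, shaking; anaerobic runs used nitrogen-purged 0.1 M phosphate buffer with 10 mM MgCl2 under humidified nitrogen for 60 min. Acetonitrile quench, LC/MS/MS of prodrug and parent.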

Liver = assay: Prodrug activation in rat liver cytosol assessed as BMS-585248 formation; type: tissue-based; how it was run: as §1
Plasma = assay: Prodrug activation in rat plasma assessed as BMS-585248 formation; type: cell-free
How it was run: (§2)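 Prodrug at 10 μM final incubated 60 min at 37 °C in Tris-HCl buffer pH 7.4, rat blood or rat plasma, aerobic. Aliquots quenched with equal volume ice-cold acetonitrile, centrifuged, supernatant analysed by LC/MS/MS for prodrug and parent.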

[4] = Prodrug activation in Tris-HCl buffer assessed as BMS-585248 formation at pH 7.4; how it was run: as §2
Blood = assay: Prodrug activation in rat blood assessed as BMS-585248 formation; type: tissue-based; how it was run: as §2
Canis familiaris = assay: AUC in beagle dog assessed as BMS-585248 level at 5 mg/kg, po; type: ADME, organism-based, Canis lupus familiaris, Plasma; design: dose 5 mg/kg, route oral; conditions: in vivo
[5] = AUC in beagle dog at 5 mg/kg, po; type: ADME, organism-based, Canis lupus familiaris; design: dose 5 mg/kg, route oral; conditions: plasma
[6] = Cmax in beagle dog at 5 mg/kg, po; type: ADME, organism-based, Canis lupus familiaris; design: dose 5 mg/kg, route oral; conditions: in vivo
[7] = Half life in beagle dog at 1 mg/kg, iv; type: ADME, organism-based, Canis lupus familiaris; design: dose 1 mg/kg, route intravenous; conditions: in vivo
[8] = Volume of distribution in beagle dog at 1 mg/kg, iv; type: ADME, organism-based, Canis lupus familiaris; design: dose 1 mg/kg, route intravenous; conditions: in vivo
[9] = Clearance in beagle dog at 1 mg/kg, iv; type: ADME, organism-based, Canis lupus familiaris; design: dose 1 mg/kg, route intravenous; conditions: in vivo
[10] = Drug excretion in bile duct cannulated Sprague-Dawley rat urine at 1 mg/kg, iv up to 2 hrs; type: ADME, organism-based; design: dose 1 mg/kg, route intravenous; conditions: read-out: Drug excretion
How it was run: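 Bile duct/jugular vein cannulated male rats (n = 3) given prodrug 1 mg/kg IV; plasma, bile and urine collected up to 6 h. Biotransformation profiled by UPLC on C18 at 40 °C with gradient elution, positive electrospray full-scan MS and data-dependent MS/MS; relative percentages of prodrug, N-acetyl conjugate and parent reported.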

Rattus norvegicus [11] = assay: AUC in dual cannulated portal vein Sprague-Dawley rat assessed as BMS-585248 level at 5 mg/kg, po; type: ADME, organism-based, Plasma; design: dose 5 mg/kg, route oral; conditions: in vivo
Rattus norvegicus [12] = assay: Cmax in dual cannulated portal vein Sprague-Dawley rat assessed as BMS-585248 level at 5 mg/kg, po; type: ADME, organism-based; design: dose 5 mg/kg, route oral; conditions: in vivo
[13] = AUC in dual cannulated portal vein Sprague-Dawley rat at 5 mg/kg, po; type: ADME, organism-based; design: dose 5 mg/kg, route oral; conditions: plasma
[14] = Cmax in dual cannulated portal vein Sprague-Dawley rat at 5 mg/kg, po; type: ADME, organism-based; design: dose 5 mg/kg, route oral
Rattus norvegicus [15] = assay: AUClast in Sprague-Dawley rat assessed as BMS-585248 level at 5 mg/kg, po; type: ADME, organism-based, Plasma; design: time 0 - last, dose 5 mg/kg, route oral; conditions: in vivo
How it was run: (§3)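 Male rats (n = 3 per group) pretreated 2 days with saline or an antibiotic mix (bacitracin 400 mg/kg BID, neomycin sulfate 400 mg/kg BID, tetracycline 200 mg/kg), then given prodrug 5 mg/kg orally. Plasma to 24 h, stored −20 °C, LC/MS/MS quantitation of prodrug and parent.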

Rattus norvegicus [16] = assay: AUClast in bacitracin, neomycin sulfate and tetracycline treated Sprague-Dawley rat assessed as BMS-585248 level at 5 mg/kg, po; type: ADME, organism-based, Plasma; design: dose 5 mg/kg, route oral, time 0 - last; conditions: in vivo; how it was run: as §3
Rattus norvegicus [17] = assay: Cmax in bacitracin, neomycin sulfate and tetracycline treated Sprague-Dawley rat assessed as BMS-585248 level at 5 mg/kg, po; type: ADME, organism-based; design: dose 5 mg/kg, route oral; conditions: in vivo; how it was run: as §3
Rattus norvegicus [18] = assay: Total AUC in Sprague-Dawley rat assessed as BMS-585248 level at 200 mg/kg, po; type: ADME, organism-based; design: time AUCmax, dose 200 mg/kg, route oral; conditions: in vivo
How it was run: (§4)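 Oral dose escalation in male rats, groups of three, dosed by gavage from solutions in water with 0.5% methylcellulose: prodrug trifluoroacetate salt at 5, 25 and 200 mg/kg; parent at 15, 75 and 200 mg/kg. Plasma analysed by LC/MS/MS; noncompartmental PK.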

Rattus norvegicus [19] = assay: Total AUC in Sprague-Dawley rat assessed as BMS-585248 level at 25 mg/kg, po; type: ADME, organism-based; design: time AUCmax, dose 25 mg/kg, route oral; conditions: in vivo; how it was run: as §4
Rattus norvegicus [20] = assay: Total AUC in Sprague-Dawley rat assessed as BMS-585248 level at 5 mg/kg, po; type: ADME, organism-based; design: dose 5 mg/kg, route oral, time AUCmax; conditions: in vivo; how it was run: as §4
Rattus norvegicus [21] = assay: Cmax in Sprague-Dawley rat assessed as BMS-585248 level at 200 mg/kg, po; type: ADME, organism-based; design: dose 200 mg/kg, route oral; conditions: in vivo; how it was run: as §4
Rattus norvegicus [22] = assay: Cmax in Sprague-Dawley rat assessed as BMS-585248 level at 25 mg/kg, po; type: ADME, organism-based; design: dose 25 mg/kg, route oral; conditions: in vivo; how it was run: as §4
Rattus norvegicus [23] = assay: Cmax in Sprague-Dawley rat assessed as BMS-585248 level at 5 mg/kg, po; type: ADME, organism-based; design: dose 5 mg/kg, route oral; conditions: in vivo; how it was run: as §4
Rattus norvegicus [24] = assay: AUC in Sprague-Dawley rat assessed as BMS-585248 level at 5 mg/kg, po; type: ADME, organism-based, Plasma; design: dose 5 mg/kg, route oral; conditions: in vivo
How it was run: (§5)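 Male rats, groups of three; prodrug trifluoroacetate salt given by IV bolus (1 mg/kg) or oral gavage (5 mg/kg) after overnight fast, both from a 1 mg/mL solution in PEG-400/ethanol 90/10 v/v. Plasma sampled up to 24 h, stored at −20 °C, parent and prodrug quantified by LC/MS/MS; noncompartmental analysis.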

[25] = AUC in Sprague-Dawley rat at 5 mg/kg, po; type: ADME, organism-based; design: dose 5 mg/kg, route oral; conditions: plasma; how it was run: as §5
Rattus norvegicus [26] = assay: Cmax in Sprague-Dawley rat assessed as BMS-585248 level at 5 mg/kg, po after 6 hrs; type: ADME, organism-based; design: dose 5 mg/kg, route oral; conditions: in vivo
[27] = Cmax in Sprague-Dawley rat at 5 mg/kg, po after 6 hrs; type: ADME, organism-based; design: dose 5 mg/kg, route oral; conditions: in vivo
Rattus norvegicus [28] = assay: AUC in Sprague-Dawley rat assessed as BMS-585248 level at 1 mg/kg, iv; type: ADME, organism-based, Plasma; design: dose 1 mg/kg, route intravenous; conditions: in vivo; how it was run: as §5
[29] = AUC in Sprague-Dawley rat at 1 mg/kg, iv; type: ADME, organism-based; design: dose 1 mg/kg, route intravenous; conditions: plasma; how it was run: as §5
[30] = Half life in Sprague-Dawley rat at 1 mg/kg, iv; type: ADME, organism-based; design: dose 1 mg/kg, route intravenous; conditions: in vivo; how it was run: as §5
Rattus norvegicus [31] = assay: Prodrug conversion in Sprague-Dawley rat assessed as BMS-585248 level at 1 mg/kg, iv after 5 mins; type: ADME, organism-based; design: dose 1 mg/kg, route intravenous; conditions: in vivo; how it was run: as §5
[32] = Volume of distribution in Sprague-Dawley rat at 1 mg/kg, iv; type: ADME, organism-based; design: dose 1 mg/kg, route intravenous; conditions: in vivo; how it was run: as §5
[33] = Clearance in Sprague-Dawley rat at 1 mg/kg, iv; type: ADME, organism-based; design: dose 1 mg/kg, route intravenous; conditions: in vivo; how it was run: as §5
[34] = AUClast in Sprague-Dawley rat at 5 mg/kg, po; type: ADME, organism-based; design: time 0 - last, dose 5 mg/kg, route oral; conditions: plasma; how it was run: as §3
[35] = AUClast in bacitracin, neomycin sulfate and tetracycline treated Sprague-Dawley rat at 5 mg/kg, po; type: ADME, organism-based; design: time 0 - last, dose 5 mg/kg, route oral; conditions: plasma; how it was run: as §3
Rattus norvegicus [36] = assay: Cmax in bacitracin, neomycin sulfate and tetracycline treated Sprague-Dawley rat at 5 mg/kg, po; type: ADME, organism-based; design: dose 5 mg/kg, route oral; conditions: in vivo; how it was run: as §3
[37] = Total AUC in Sprague-Dawley rat at 200 mg/kg, po; type: ADME, organism-based; design: time AUCmax, dose 200 mg/kg, route oral; conditions: in vivo; how it was run: as §4
[38] = Total AUC in Sprague-Dawley rat at 75 mg/kg, po; type: ADME, organism-based; design: time AUCmax, dose 75 mg/kg, route oral; conditions: in vivo; how it was run: as §4
[39] = Cmax in Sprague-Dawley rat at 75 mg/kg, po; type: ADME, organism-based; design: dose 75 mg/kg, route oral; conditions: in vivo; how it was run: as §4
[40] = Cmax in Sprague-Dawley rat at 200 mg/kg, po; type: ADME, organism-based; design: dose 200 mg/kg, route oral; conditions: in vivo; how it was run: as §4
[41] = Cmax in Sprague-Dawley rat at 15 mg/kg, po; conditions: in vivo
[42] = Total AUC in Sprague-Dawley rat at 15 mg/kg, po; conditions: in vivo

Compound: N[n+]1ccn(-c2ncc(F)c3c(C(=O)C(=O)N4CCN(C(=O)c5ccccc5)CC4)c[nH]c23)n1.[Cl-]
- Papp [1]: 1.5 ×10⁻⁶ cm/s
- solubility [2]: 1760 µg/mL
- EC50 [3]: 1760 pM
- Drug metabolism (Hepatocyte): Not Active
- Drug metabolism (Liver microsomes): Not Active
- Drug metabolism (Liver): Not Active
- Drug metabolism (Plasma): Not Active
- Drug metabolism [4]: Not Active
- Drug metabolism (Blood): Not Active
- AUC (Canis familiaris): 8.064 µM·h
- AUC [5]: 0.217 µM·h
- Cmax [6]: 139 nM
- half-life [7]: 54 min
- Vd [8]: 0.3 L/kg
- clearance [9]: 13.8 mL/min/kg

Compound: CC(=O)N[n+]1ccn(-c2ncc(F)c3c(C(=O)C(=O)N4CCN(C(=O)c5ccccc5)CC4)c[nH]c23)n1
- dose excreted at 2 h [10]: 16.5%

Compound: N[n+]1ccn(-c2ncc(F)c3c(C(=O)C(=O)N4CCN(C(=O)c5ccccc5)CC4)c[nH]c23)n1.O=C([O-])C(F)(F)F
- dose excreted at 2 h [10]: 80%
- AUC (Rattus norvegicus [11]): 23.873 µM·h
- Cmax (Rattus norvegicus [12]): 2140 nM
- AUC [13]: 0.035 µM·h
- Cmax [14]: 74 nM
- AUClast (Rattus norvegicus [15]): 0.112 µM·h
- AUClast (Rattus norvegicus [16]): 0.148 µM·h
- Cmax (Rattus norvegicus [17]): 79 nM
- AUC (Rattus norvegicus [18]): 996 µM·h
- AUC (Rattus norvegicus [19]): 72 µM·h
- AUC (Rattus norvegicus [20]): 8 µM·h
- Cmax (Rattus norvegicus [21]): 77000 nM
- Cmax (Rattus norvegicus [22]): 12000 nM
- Cmax (Rattus norvegicus [23]): 1300 nM
- AUC (Rattus norvegicus [24]): 28.098 µM·h
- AUC [25]: 0.0208 µM·h
- Cmax (Rattus norvegicus [26]): 3120 nM
- Cmax [27]: 23 nM
- AUC (Rattus norvegicus [28]): 3.22 µM·h
- AUC [29]: 1.55 µM·h
- half-life [30]: 18 min
- Drug metabolism (Rattus norvegicus [31]): Active
- Vd [32]: 0.29 L/kg
- clearance [33]: 23 mL/min/kg

Compound: O=C(C(=O)N1CCN(C(=O)c2ccccc2)CC1)c1c[nH]c2c(-n3ccnn3)ncc(F)c12
- EC50 [3]: 60 pM
- dose excreted at 2 h [10]: 3.5%
- AUC(0-t) [34]: 47.5 µM·h
- AUC(0-t) [35]: 13.8 µM·h
- Cmax (Rattus norvegicus [36]): 18 nM
- AUC [37]: 145 µM·h
- AUC [38]: 115 µM·h
- Cmax [39]: 8400 nM
- Cmax [40]: 11000 nM
- Cmax [41]: 6600 nM
- AUC [42]: 42 µM·h
